Columns and labels:
MT4 [1] = assay: Inhibitory concentration against nevirapine resistant human immunodeficiency virus type 1 mutant type Tyr181Cys was determined in MT-4 cells; format: functional, cell-based
Summary of the method: (§1)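 Whole-cell antiviral assay in MT4 cells, a human T-cell lymphotropic virus-transformed line. Cells were infected with wild-type HIV-1 strain IIIB or with nevirapine-resistant HIV-1 carrying the Tyr181Cys RT mutation. Inhibition was read by a propidium iodide-based colorimetric assay that estimates DNA content.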

MT4 [2] = assay: Inhibitory concentration against human immunodeficiency virus type 1 was determined in MT-4 cells; format: functional, cell-based; summary of the method: as §1
[3] = target: T1, Human immunodeficiency virus type 1 reverse transcriptase (Human immunodeficiency virus 1, UniProt Q72547); assay: Concentration required for 50% inhibition of human immunodeficiency virus type 1 reverse transcriptase Ile100
[4] = target: T1, Human immunodeficiency virus type 1 reverse transcriptase; assay: Concentration required for 50% inhibition of human immunodeficiency virus type 1 reverse transcriptase mutant type Cys181
[5] = target: T1, Human immunodeficiency virus type 1 reverse transcriptase; assay: Concentration required for 50% inhibition of human immunodeficiency virus type 1 reverse transcriptase mutant type Ile100
Summary of the method: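 Inhibition of mutant HIV-1 RT enzyme, tested alongside wild-type RT; IC50 values are the mean of two independent experiments.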

| Compound | IC50 (MT4 [1]) [nM] | IC50 (MT4 [2]) [nM] | IC50 [3] [nM] | IC50 [4] [nM] | IC50 [5] [nM] |
| --- | --- | --- | --- | --- | --- |
| CCCc1c([S+]([O-])C2CCCCC2)c2cc(Cl)ccc2[nH]c1=O (stereo unspecified) | 2210 | 240 | 2380 | 1260 | – |
| CCCc1c(OC2CCCCC2)c2cc(Cl)ccc2[nH]c1=O | 600 | 30 | – | 1130 | 1360 |
| CC(C)c1c(OC2CCCCC2)c2cc(Cl)ccc2[nH]c1=O | 710 | 50 | – | 2500 | 1960 |
| CCCc1c(SC2CCCCC2)c2cc(Cl)ccc2[nH]c1=O | 360 | 100 | 1610 | 860 | – |

Source: ChEMBL document CHEMBL1137821, “Design of non-nucleoside inhibitors of HIV-1 reverse transcriptase with improved drug resistance properties. 1” (J Med Chem, 2004)
